Measured values taken from ChEMBL document CHEMBL1153954, “Promiscuous aggregate-based inhibitors promote enzyme unfolding” (J Med Chem, 2009).
The source made the active and inactive calls. The calls are words filed in the database; no cut-off is given here.

Biological target: AmpC (Escherichia coli) (UniProt Q83TT7)
Experiment: Inhibition of Escherichia coli AmpC assessed as induction of protein unfolding measured by trypsin mediated degradation of compound-AmpC enzyme complex at 250 uM after 15 mins by gel electrophoresis
In short: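 AmpC β-lactamase (0.5 μM) in 50 mM KPi, pH 7.0, with or without aggregator at 250 μM (1% DMSO final). Trypsin (0.01 or 0.025 mg/mL) added after 5 min. Digestion ran at room temperature for 0 min to 4 h. Samples were boiled 2 min in DTT-containing loading buffer, run on SDS-PAGE, and the β-lactamase band was scored against compound-free enzyme.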

AmpC (Escherichia coli), sequence (Q83TT7 as listed by the source): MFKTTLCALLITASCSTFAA

- Activity: Active
Structure (SMILES): O=S(=O)(O)c1cc(O)c(/N=N/c2ccc3ccccc3c2O)c2ccccc12
